What is called CC50 is the concentration that lowers cell viability or growth by half. As usually defined, the MIC90 is the lowest concentration that inhibits either 90% of growth or 90% of the strains tested, depending on the study. One may read the solubility as the dissolved amount per volume that the medium holds.

In brackets after ≈: the same amount, converted by molar mass.

Test system in one series: not listed separately
As to the kind of experiment: Cytotoxicity against African green monkey Vero cells after 72 hrs by MTT assay. The series is classed as cell-based. The settings on record: chlorocebus sabaeus. The method, boiled down: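 Vero cells were exposed to each compound over a broad concentration range. Viability was read by MTT, and cytotoxicity was reported as IC50.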
(In general: Formazan colour is commonly taken as a measure of viable cells.)
`CC(C)(C)C(=O)N1CCN(c2nc(=O)c3cc(C(F)(F)F)cc([N+](=O)[O-])c3s2)CC1` had a CC50 at 72 h greater than 125 µM.

The compound `COc1ccc(C(=O)N2CCN(c3nc(=O)c4cc(C(F)(F)F)cc([N+](=O)[O-])c4s3)CC2)cc1` had a cytotoxic concentration (CC50) at 72 h greater than 125 µM.

Take `O=C(c1ccc(F)cc1)N1CCN(c2nc(=O)c3cc(C(F)(F)F)cc([N+](=O)[O-])c3s2)CC1`: the CC50 at 72 h was greater than 125 µM.

`O=C(C1CCCCC1)N1CCN(c2nc(=O)c3cc(C(F)(F)F)cc([N+](=O)[O-])c3s2)CC1` gave a CC50 at 72 h of 88.7 µM.

`O=C(C1CC1)N1CCN(c2nc(=O)c3cc(C(F)(F)F)cc([N+](=O)[O-])c3s2)CC1` registered a CC50 at 72 h greater than 125 µM.

The compound `CC(C)(C)c1ccc(C(=O)N2CCN(c3nc(=O)c4cc(C(F)(F)F)cc([N+](=O)[O-])c4s3)CC2)cc1` gave a CC50 at 72 h greater than 125 µM.

Turning to `CC(=O)N1CCN(c2nc(=O)c3cc(C(F)(F)F)cc([N+](=O)[O-])c3s2)CC1`, the CC50 at 72 h is greater than 125 µM.

In turn, `CSCC(=O)N1CCN(c2nc(=O)c3cc(C(F)(F)F)cc([N+](=O)[O-])c3s2)CC1` came in with a CC50 at 72 h greater than 125 µM.

For the compound `O=C(c1ccccc1Cl)N1CCN(c2nc(=O)c3cc(C(F)(F)F)cc([N+](=O)[O-])c3s2)CC1`, the CC50 at 72 h is greater than 125 µM.

`O=C(C1CCCC1)N1CCN(c2nc(=O)c3cc(C(F)(F)F)cc([N+](=O)[O-])c3s2)CC1`: half-maximal cytotoxicity (CC50 at 72 h) was put at 120 µM.

For `O=C(C1CCC1)N1CCN(c2nc(=O)c3cc(C(F)(F)F)cc([N+](=O)[O-])c3s2)CC1`, the half-maximal cytotoxic concentration (CC50) at 72 h was greater than 125 µM.

The compound `O=C(N1CCN(c2nc(=O)c3cc(C(F)(F)F)cc([N+](=O)[O-])c3s2)CC1)C12CC3CC(CC(C3)C1)C2` had a CC50 at 72 h greater than 125 µM.

Turning to `CC(C)CC(=O)N1CCN(c2nc(=O)c3cc(C(F)(F)F)cc([N+](=O)[O-])c3s2)CC1`, the 50% cytotoxic concentration (CC50) at 72 h is greater than 125 µM.

`CCC(C)C(=O)N1CCN(c2nc(=O)c3cc(C(F)(F)F)cc([N+](=O)[O-])c3s2)CC1` (stereo not given) had a CC50 at 72 h greater than 125 µM.

Compound `Cc1ccc(C(=O)N2CCN(c3nc(=O)c4cc(C(F)(F)F)cc([N+](=O)[O-])c4s3)CC2)cc1` had a CC50 at 72 h greater than 125 µM.

Compound `CC(C)(C)C1CCC(C(=O)N2CCN(c3nc(=O)c4cc(C(F)(F)F)cc([N+](=O)[O-])c4s3)CC2)CC1` (stereo not given) displayed a CC50 at 72 h greater than 125 µM.

Test system in a further series: not listed separately
As to the kind of experiment: Ratio of aqueous solubility of PBTZ169 to aqueous solubility of the compound by HPLC method. The series is classed as physicochemical. The settings on record: buffer.
As for `CCC(C)C(=O)N1CCN(c2nc(=O)c3cc(C(F)(F)F)cc([N+](=O)[O-])c3s2)CC1` (stereo not given), the Ratio is on record as 10.

Test system in a further series: not listed separately
The series can be described thus: Ratio of aqueous solubility of BTZ038 to aqueous solubility of the compound by HPLC method. The series is classed as physicochemical. Particulars: buffer.
In the case of `CCC(C)C(=O)N1CCN(c2nc(=O)c3cc(C(F)(F)F)cc([N+](=O)[O-])c3s2)CC1` (stereo not given), the Ratio is recorded as 100.

Another series has as its system Mycobacterium tuberculosis. As to the kind of experiment: Antitubercular activity against Mycobacterium tuberculosis H37Ra ATCC 25177 by MABA method. The series is classed as functional.
Details: not given
(In general: Resazurin is reduced to fluorescent resorufin, in cell work by metabolically active cells.)
In turn, `CC(C)(C)C(=O)N1CCN(c2nc(=O)c3cc(C(F)(F)F)cc([N+](=O)[O-])c3s2)CC1` had an MIC90 of 0.031 µM (≈ 0.0138 µg/mL).

As for `COc1ccc(C(=O)N2CCN(c3nc(=O)c4cc(C(F)(F)F)cc([N+](=O)[O-])c4s3)CC2)cc1`, the MIC90 was 0.13 µM (≈ 0.0643 µg/mL).

Compound `O=C(c1ccc(F)cc1)N1CCN(c2nc(=O)c3cc(C(F)(F)F)cc([N+](=O)[O-])c3s2)CC1` showed an MIC90 of 0.031 µM (≈ 0.015 µg/mL).

`O=C(C1CCCCC1)N1CCN(c2nc(=O)c3cc(C(F)(F)F)cc([N+](=O)[O-])c3s2)CC1`: the MIC90 is 0.031 µM (≈ 0.0146 µg/mL).

`O=C(C1CC1)N1CCN(c2nc(=O)c3cc(C(F)(F)F)cc([N+](=O)[O-])c3s2)CC1` returned an MIC90 of 0.13 µM (≈ 0.0557 µg/mL).

In the case of `CC(C)(C)c1ccc(C(=O)N2CCN(c3nc(=O)c4cc(C(F)(F)F)cc([N+](=O)[O-])c4s3)CC2)cc1`, the MIC90 was 0.016 µM (≈ 0.00833 µg/mL).

The compound `CC(=O)N1CCN(c2nc(=O)c3cc(C(F)(F)F)cc([N+](=O)[O-])c3s2)CC1` gave an MIC90 greater than 0.13 µM.

As for `CSCC(=O)N1CCN(c2nc(=O)c3cc(C(F)(F)F)cc([N+](=O)[O-])c3s2)CC1`, the MIC90 was found to be 0.13 µM (≈ 0.0583 µg/mL).

Take `O=C(c1ccccc1Cl)N1CCN(c2nc(=O)c3cc(C(F)(F)F)cc([N+](=O)[O-])c3s2)CC1`: the MIC90 was found to be 0.016 µM (≈ 0.00798 µg/mL).

Take `O=C(C1CCCC1)N1CCN(c2nc(=O)c3cc(C(F)(F)F)cc([N+](=O)[O-])c3s2)CC1`: the MIC90 was 0.016 µM (≈ 0.0073 µg/mL).

`O=C(C1CCC1)N1CCN(c2nc(=O)c3cc(C(F)(F)F)cc([N+](=O)[O-])c3s2)CC1`: the MIC90 stood at 0.031 µM (≈ 0.0137 µg/mL).

In the case of `O=C(N1CCN(c2nc(=O)c3cc(C(F)(F)F)cc([N+](=O)[O-])c3s2)CC1)C12CC3CC(CC(C3)C1)C2`, the MIC90 came to 0.031 µM (≈ 0.0162 µg/mL).

Consider `CC(C)CC(=O)N1CCN(c2nc(=O)c3cc(C(F)(F)F)cc([N+](=O)[O-])c3s2)CC1`, for which the MIC90 was determined as 0.031 µM (≈ 0.0138 µg/mL).

`CCC(C)C(=O)N1CCN(c2nc(=O)c3cc(C(F)(F)F)cc([N+](=O)[O-])c3s2)CC1` (stereo not given) had an MIC90 of 0.008 µM (≈ 0.00356 µg/mL).

As to `Cc1ccc(C(=O)N2CCN(c3nc(=O)c4cc(C(F)(F)F)cc([N+](=O)[O-])c4s3)CC2)cc1`, the MIC90 amounted to 0.031 µM (≈ 0.0148 µg/mL).

Compound `CC(C)(C)C1CCC(C(=O)N2CCN(c3nc(=O)c4cc(C(F)(F)F)cc([N+](=O)[O-])c4s3)CC2)CC1` (stereo not given) had an MIC90 of 0.004 µM (≈ 0.00211 µg/mL).

Test system in a further series: not listed separately
The series can be described thus: Aqueous solubility of the compound by HPLC method. The series is classed as physicochemical. Particulars: water.
With `CC(C)(C)C(=O)N1CCN(c2nc(=O)c3cc(C(F)(F)F)cc([N+](=O)[O-])c3s2)CC1`, the solubility came to 5.87 µg/mL (≈ 13.2 µM).

As to `COc1ccc(C(=O)N2CCN(c3nc(=O)c4cc(C(F)(F)F)cc([N+](=O)[O-])c4s3)CC2)cc1`, the concentration in solution (solubility) was 0.22 µg/mL (≈ 0.445 µM).

Compound `O=C(c1ccc(F)cc1)N1CCN(c2nc(=O)c3cc(C(F)(F)F)cc([N+](=O)[O-])c3s2)CC1` yielded a solubility of 1.69 µg/mL (≈ 3.5 µM).

`O=C(C1CCCCC1)N1CCN(c2nc(=O)c3cc(C(F)(F)F)cc([N+](=O)[O-])c3s2)CC1` came in with a solubility of 3.24 µg/mL (≈ 6.89 µM).

`O=C(C1CC1)N1CCN(c2nc(=O)c3cc(C(F)(F)F)cc([N+](=O)[O-])c3s2)CC1` showed a solubility of 52.9 µg/mL (≈ 123 µM).

Compound `CC(C)(C)c1ccc(C(=O)N2CCN(c3nc(=O)c4cc(C(F)(F)F)cc([N+](=O)[O-])c4s3)CC2)cc1` showed a solubility of 1.25 µg/mL (≈ 2.4 µM).

Take `CC(=O)N1CCN(c2nc(=O)c3cc(C(F)(F)F)cc([N+](=O)[O-])c3s2)CC1`: the solubility is 83.9 µg/mL (≈ 208 µM).

In turn, `CSCC(=O)N1CCN(c2nc(=O)c3cc(C(F)(F)F)cc([N+](=O)[O-])c3s2)CC1` yielded a solubility of 15.2 µg/mL (≈ 33.8 µM).

On to `O=C(c1ccccc1Cl)N1CCN(c2nc(=O)c3cc(C(F)(F)F)cc([N+](=O)[O-])c3s2)CC1`, for which the solubility was found to be 8.18 µg/mL (≈ 16.4 µM).

As to `O=C(C1CCCC1)N1CCN(c2nc(=O)c3cc(C(F)(F)F)cc([N+](=O)[O-])c3s2)CC1`, the solubility was 5.34 µg/mL (≈ 11.7 µM).

`O=C(C1CCC1)N1CCN(c2nc(=O)c3cc(C(F)(F)F)cc([N+](=O)[O-])c3s2)CC1` had a solubility of 39.3 µg/mL (≈ 88.8 µM).

In the case of `O=C(N1CCN(c2nc(=O)c3cc(C(F)(F)F)cc([N+](=O)[O-])c3s2)CC1)C12CC3CC(CC(C3)C1)C2`, the solubility came to 2.95 µg/mL (≈ 5.65 µM).

Compound `CC(C)CC(=O)N1CCN(c2nc(=O)c3cc(C(F)(F)F)cc([N+](=O)[O-])c3s2)CC1` displayed a solubility of 66.3 µg/mL (≈ 149 µM).

In turn, `CCC(C)C(=O)N1CCN(c2nc(=O)c3cc(C(F)(F)F)cc([N+](=O)[O-])c3s2)CC1` (stereo not given) came in with a solubility of 104 µg/mL (≈ 234 µM).

On to `Cc1ccc(C(=O)N2CCN(c3nc(=O)c4cc(C(F)(F)F)cc([N+](=O)[O-])c4s3)CC2)cc1`, for which the solubility stood at 6.7 µg/mL (≈ 14 µM).

As for `CC(C)(C)C1CCC(C(=O)N2CCN(c3nc(=O)c4cc(C(F)(F)F)cc([N+](=O)[O-])c4s3)CC2)CC1` (stereo not given), the solubility was less than 0.1 µg/mL.

For the origin of these results see ChEMBL document CHEMBL3396998, “Synthesis and antitubercular evaluation of 4-carbonyl piperazine substituted 1,3-benzothiazin-4-one derivatives” (Bioorg Med Chem Lett, 2015).
